Measurements as given in paper PMC3790193 (British Journal of Cancer, 2013).
Where two headings read alike, the source gives them in different places. One block for each molecule: values may come before it.

Tests used:
Aerosol characterisation = format: physicochemical; details: nebulised solution 5 mg ml^−1, Pari LC Plus nebulisers
Procedure, shortened: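 Aerosol from a 5 mg ml−1 solution made by three jet nebulisers, piped through a ~24 in, 1.58-cm stainless tube into a 52-port flow-past nose-only chamber (exhaust ~14 l min−1). Concentration measured gravimetrically on membrane filters. Particle size sampled from the breathing zone with a Mercer-style cascade impactor at ~2.0 l min−1; MMAD calculated from the impactor data.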

Calu-6 tumours [1] = test: Gene methylation profiling of tumours; format: in vivo, Rowett nude rats
Procedure, shortened: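 Bisulphite-treated DNA from Calu-6 lung tumours (three per rat, four rats per group: vehicle, i.p. or aerosol) run on HM450K arrays. Normal bronchial epithelial lines from three never smokers used as reference. Probes from 200 bp 5′ of TSS through 5′-UTR; X, Y and imprinted genes excluded. Background corrected by normal-exponential method; β-values 0–1. Genes with normal β ⩾0.2 excluded. Vehicle β ⩾0.45 counted as methylated; ⩾20% β drop counted as demethylation.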

[2] = format: in vivo, Rowett nude rats; details: for half-life / AUC: male, Rowett nude (Cr:NIH-ru), rat
Procedure, shortened: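 Male Rowett nude rats dosed once with drug in saline: 2 mg kg−1 i.p., or aerosol over 90 min nose-only (0.6 mg kg−1 deposited). Deposited dose = aerosol concentration × minute volume × time × deposition fraction (~10%) ÷ body weight. Three rats per group killed at each of 11 times over 96 h. Plasma and lung extracted by solid-phase extraction; LC/MS/MS on C18 column (25 °C), positive ESI. Non-compartmental analysis of per-time-point means.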

Calu-6 cells [3] = details: systemic delivery, previous study; ref Belinsky et al, 2011; cited from earlier work
Calu-6 cells [4] = test: Orthotopic lung cancer model, tumour burden; format: in vivo, Rowett nude rats; details: for reduction in tumour burden: vs vehicle
Procedure, shortened: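 Calu-6 cells instilled orotracheally into male nude rats. From 3 weeks, groups of 20 received saline, 2 mg kg−1 i.p., or 0.6 mg kg−1 aerosol on 4 consecutive days over 4 weeks. At 7 weeks, lungs weighed; burden = tumour-bearing minus normal lung weight (rats without tumour cells). Lungs inflated with 10% neutral-buffered formalin at 25 cm for 6 h; 5-μm paraffin sections, H&E. t-test/ANOVA.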

Calu-6 tumours [5] = test: Gene expression in lung tumours; format: in vivo, Rowett nude rats
Procedure, shortened: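 Male nude rats (8–10 weeks) given orotracheal Calu-6 cells. From week 3 they received saline, 2 mg kg−1 i.p., or 0.6 mg kg−1 aerosol on 4 consecutive days for 4 weeks. Five tumours from each of four rats per group; RNA by TRI-reagent, 1 μg reverse transcribed; TaqMan qPCR normalised to GAPDH. 2−ΔΔCt relative to vehicle tumours; triplicate assays; mean±s.e.m.; two-sample t-test.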

lung cancer = details: nebuliser, ref Lemarie et al, 2011, cited from earlier work
[6] = aerosol, 0.6 mg kg^−1 inhaled deposited dose, 90 min nose-only, single dose
[7] = plasma, inhaled or intranasal, 0.6 mg/kg
[8] = systemic, intraperitoneal injection 2 mg kg^−1, single dose

average MMAD (mean mass aerodynamic diameter) (Aerosol characterisation): 0.71 μm | AUC Lung [2, 6]: 8460 ng·h/mL | Concentrationmax Lung [2, 6]: 7883 ng/mL | Concentrationmax Plasma [2, 6]: 893 ng/mL | half-life ([2]; lung, inhaled or intranasal, 0.6 mg/kg): 110 min | half-life ([2]; lung, ip, 2 mg/kg): 8.4 min | AUC [2, 7]: 1890 ng·h/mL | half-life [2, 7]: 74.4 min | AUC ([2]; plasma, ip, 2 mg/kg): 19100 ng·h/mL | half-life ([2]; plasma, ip, 2 mg/kg): 25.2 min | AUC Lung [2, 8]: 1082 ng·h/mL | Concentrationmax Lung [2, 8]: 2147 ng/mL | Concentrationmax Plasma [2, 8]: 15 492 ng ml^−1 | weight gain of rats (Calu-6 cells [4]; irrespective of treatment route): 15–20%
SMILES: Nc1ncn([C@@H]2O[C@H](CO)[C@@H](O)[C@H]2O)c(=O)n1 [5-Aza, 5-azacytidine]
average number of genes showing ⩾20% demethylation (Calu-6 tumours [1]; aerosol delivery): 521 genes | genes classified as methylated in the Calu-6 tumours that responded (Calu-6 tumours [1]; aerosol delivery, on average): approximately 50% | genes commonly demethylated in 75% of tumours (Calu-6 tumours [1]; aerosol exposure): 501 genes | genes in common across all tumours demethylated ⩾20% (Calu-6 tumours [1]; aerosol-treated rats): 300 genes | average number of genes showing ⩾20% demethylation (Calu-6 tumours [1]; systemic delivery): 352 genes | genes commonly demethylated in 75% of tumours (Calu-6 tumours [1]; systemic exposure): 275 genes | genes in common across all tumours demethylated ⩾20% (Calu-6 tumours [1]; systemic treatment): 20 genes | pleomorphic cell population in residual tumour (Calu-6 cells [3]): < 5 % of the residual tumour | Lung weight, mean±s.d. (Calu-6 cells [4]; aerosol 0.6 mg kg^−1, 4 consecutive days over 4 consecutive weeks, N=17): 3.72 ± 0.82 g | reduction in tumour burden (Calu-6 cells [4]; aerosol delivery over 4 weeks): 29% | removal of the pleomorphic cell population of tumours (Calu-6 cells [4]; inhaled delivery, histology (not shown)): equally effective as systemic delivery | Lung weight, mean±s.d. (Calu-6 cells [4]; systemic 2 mg kg^−1, 4 consecutive days over 4 consecutive weeks, N=18): 3.58 ± 0.95 g | reduction in tumour burden (Calu-6 cells [4]; systemic delivery over 4 weeks): 34% | effect on the expression of Bik (Calu-6 tumours [5]; aerosol delivery compared with systemic delivery, P<0.001): more profound effect | expression of p21 (WAF1) (Calu-6 tumours [5]; following systemic or aerosol delivery): increased to a similar extent

SMILES: Nc1ccn([C@@H]2O[C@H](CO)[C@@H](O)C2(F)F)c(=O)n1 [Gemcitabine]
total dose delivered to the lungs, on average (lung cancer; 1 day per week for 9 consecutive weeks): 42±16% | toxicity (lung cancer): no haematologic toxicity, nephrotoxicity, or neurotoxicity were observed
